Assays:
[1] = molecular target: T1, Prostaglandin D2 receptor 2 (Homo sapiens, UniProt Q9Y5Y4); assay: Displacement of [3H]PGD2 from human CRTH2 expressed in chinese hamster CHO cells by liquid scintillation counting; assay type: cell-based
T1 sequence (Q9Y5Y4 whole entry): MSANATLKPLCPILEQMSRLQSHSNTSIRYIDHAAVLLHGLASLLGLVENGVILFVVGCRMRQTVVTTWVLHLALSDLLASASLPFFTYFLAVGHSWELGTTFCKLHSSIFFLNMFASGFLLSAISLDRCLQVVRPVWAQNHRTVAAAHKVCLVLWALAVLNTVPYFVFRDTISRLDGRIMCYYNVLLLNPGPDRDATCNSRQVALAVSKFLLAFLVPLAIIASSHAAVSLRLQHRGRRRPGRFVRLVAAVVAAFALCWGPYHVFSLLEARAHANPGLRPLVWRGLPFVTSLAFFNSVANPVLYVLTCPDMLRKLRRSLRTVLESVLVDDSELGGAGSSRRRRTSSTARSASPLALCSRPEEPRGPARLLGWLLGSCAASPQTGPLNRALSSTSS
In short: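 Scintillation proximity competition assay: 2–5 μg human CRTH2 cell membranes, 1.5 nM [3H]PGD2, WGA-SPA beads, 10 mM HEPES/KOH pH 7.4, 10 mM MnCl2, protease inhibitors, 1% DMSO; 90 min, room temperature, shaking. Nonspecific binding defined with 1 μM PGD2. Ki by Cheng–Prusoff, mean of ≥3 independent dose–response experiments.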

[2] = molecular target: T2, Prostaglandin D2 receptor 2 (Mus musculus, UniProt Q9Z2J6); assay: Displacement of [3H]PGD2 from mouse CRTH2 expressed in human HEK cells by liquid scintillation counting; assay type: cell-based, HEK293
T2 sequence (Q9Z2J6 whole entry): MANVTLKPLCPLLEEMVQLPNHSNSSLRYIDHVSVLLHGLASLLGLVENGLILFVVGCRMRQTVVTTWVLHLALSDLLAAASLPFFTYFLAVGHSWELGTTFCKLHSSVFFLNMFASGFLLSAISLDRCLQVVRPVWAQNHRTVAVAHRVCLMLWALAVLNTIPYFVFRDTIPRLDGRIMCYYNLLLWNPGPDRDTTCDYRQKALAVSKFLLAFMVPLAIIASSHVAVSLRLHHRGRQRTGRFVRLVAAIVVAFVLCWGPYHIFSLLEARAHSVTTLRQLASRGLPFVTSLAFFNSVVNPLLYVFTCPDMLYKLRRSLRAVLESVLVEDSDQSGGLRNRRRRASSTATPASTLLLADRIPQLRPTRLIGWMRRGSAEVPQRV
In short: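 Mouse CRTH2 cDNA stably expressed in HEK293(EBNA) cells (hygromycin-selected) and membranes made by nitrogen cavitation. SPA competition uses 2–5 μg membranes, 1.5 nM [3H]PGD2, HEPES/KOH pH 7.4 with 10 mM MnCl2, 1% DMSO, 90 min at room temperature. Nonspecific binding defined with 1 μM PGD2. Ki by Cheng–Prusoff, ≥3 independent experiments.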

[3] = molecular target: T1, Prostaglandin D2 receptor 2; assay: Displacement of [3H]PGD2 from human CRTH2 expressed in chinese hamster CHO cells by liquid scintillation counting in the presence of 0.1% BSA; assay type: cell-based
In short: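 Scintillation proximity assay on 2–5 μg human CRTH2 membranes with WGA-SPA beads and 1.5 nM [3H]PGD2. Buffer: 10 mM HEPES/KOH pH 7.4, 10 mM MnCl2, protease inhibitors, 1% DMSO, 0.1% BSA. Incubated 90 min at room temperature with shaking. Nonspecific binding defined with 1 μM PGD2. Ki by Cheng–Prusoff, mean of at least three independent dose–response experiments.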

[4] = molecular target: T1, Prostaglandin D2 receptor 2; assay: Antagonist activity at human CRTH2 expressed in human CHO cells by cellular dielectric spectroscopy
[5] = molecular target: T1, Prostaglandin D2 receptor 2; assay: Antagonist activity at human CRTH2 expressed in […] by cellular dielectric spectroscopy in the presence of PGD2 and 0.1% BSA; assay type: functional, cell-based
In short: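 CHO-CRTH2 cells grown in HAM's F12 with 10% FCS and 400 μg/mL Geneticin, seeded at 100000 cells/well, 24 h at 37 °C. Washed in HBSS plus 10 mM HEPES pH 7.4 with 1% DMSO and 0.1% BSA. Compound added, then PGD2 at its EC80.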

Cytochrome P450 2C9 = Cytochrome P450 2C9 (Homo sapiens, UniProt P11712); assay: Inhibition of human recombinant CYP2C9 expressed in baculovirus infected insect cells preincubated for 15 mins measured after 30 mins by luminescence analysis; assay type: ADME
Cytochrome P450 2C9, sequence (P11712 whole entry): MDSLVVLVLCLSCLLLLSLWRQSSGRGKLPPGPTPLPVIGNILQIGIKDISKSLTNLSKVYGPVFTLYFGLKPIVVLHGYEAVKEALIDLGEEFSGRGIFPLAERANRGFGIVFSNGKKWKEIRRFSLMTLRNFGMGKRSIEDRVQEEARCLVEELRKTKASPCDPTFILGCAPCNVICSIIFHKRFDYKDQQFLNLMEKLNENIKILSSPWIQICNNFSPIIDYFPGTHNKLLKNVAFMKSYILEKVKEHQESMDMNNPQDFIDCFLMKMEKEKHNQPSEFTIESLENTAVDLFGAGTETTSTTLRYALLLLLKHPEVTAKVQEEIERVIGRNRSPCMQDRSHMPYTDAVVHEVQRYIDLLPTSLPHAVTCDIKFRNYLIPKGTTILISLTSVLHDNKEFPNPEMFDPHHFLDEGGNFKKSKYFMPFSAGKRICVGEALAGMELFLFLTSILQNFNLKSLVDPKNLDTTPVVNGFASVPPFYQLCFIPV

Rattus norvegicus = species: Rattus norvegicus; assay: Inhibition of rat GABA gated chloride ion channel at 10 uM
In short: (§1)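 Selectivity screen: panel of 50 receptor and ion-channel targets, tested at 10 μM; EP2 by binding assay; GABA-gated Cl− channel from rat. Result expressed as % inhibition.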

[6] = molecular target: Prostaglandin E2 receptor EP2 subtype (Homo sapiens) (UniProt P43116); assay: Inhibition of EP2 receptor at 10 uM; in short: as §1
Prostaglandin E2 receptor EP2 subtype (Homo sapiens), sequence (P43116 whole entry): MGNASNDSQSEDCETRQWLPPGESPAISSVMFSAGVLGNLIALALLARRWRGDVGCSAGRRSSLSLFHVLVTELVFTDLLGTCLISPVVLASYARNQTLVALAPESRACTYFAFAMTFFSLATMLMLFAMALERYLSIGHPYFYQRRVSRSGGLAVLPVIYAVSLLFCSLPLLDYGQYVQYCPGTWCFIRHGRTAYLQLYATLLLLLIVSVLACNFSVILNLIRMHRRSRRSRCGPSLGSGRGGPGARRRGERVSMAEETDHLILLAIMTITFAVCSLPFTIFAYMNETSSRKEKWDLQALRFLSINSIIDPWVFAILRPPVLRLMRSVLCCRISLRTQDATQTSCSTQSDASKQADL

[7] = Percentage unbound in human plasma; assay type: ADME, cell-free
[8] = Percentage unbound in rat plasma; assay type: ADME, cell-free
[9] = Percentage unbound in mouse plasma; assay type: ADME, cell-free
[10] = Intrinsic clearance in human liver microsomes assessed per mg of protein at 1 uM by LC/MS/MS analysis; assay type: ADME, Microsome
[11] = Intrinsic clearance in rat liver microsomes assessed per mg of protein at 1 uM by LC/MS/MS analysis; assay type: ADME, Microsome
[12] = Kinetic solubility of the compound in 2% DMSO; assay type: physicochemical; conditions: read-out: Kinetic_solubility
[13] = Kinetic solubility of the compound in phosphate buffered saline; assay type: physicochemical; conditions: read-out: Kinetic_solubility
[14] = Apparent permeability across human Caco2 cells at 1 uM after 2 hrs by LC/MS/MS analysis; assay type: ADME, cell-based; conditions: Caco-2
[15] = Lipophilicity, log D of the compound at pH 7.4; assay type: physicochemical; conditions: buffer
[16] = Clearance in BALB/c mouse at 0.2 mg/kg, iv and 1 mg/kg, po by LC/MS/MS analysis; assay type: ADME, organism-based; conditions: in vivo
In short: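 Low-dose cassette PK in mouse: 0.2 mg/kg iv and 1 mg/kg po.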

[17] = Oral bioavailability in BALB/c mouse at 1 mg/kg by LC/MS/MS analysis; assay type: ADME, organism-based; conditions: in vivo
In short: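 Oral bioavailability in mouse from a 1 mg/kg po dose given in a cocktail (cassette) experiment.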

[18] = Half life in BALB/c mouse at 0.2 mg/kg, iv by LC/MS/MS analysis; assay type: ADME, organism-based; parameters: dose 0.2 mg/kg, route intravenous; conditions: in vivo
[19] = Half life in BALB/c mouse at 1 mg/kg, po by LC/MS/MS analysis; assay type: ADME, organism-based; parameters: dose 1 mg/kg, route oral; conditions: in vivo
[20] = Volume of distribution at steady state in BALB/c mouse at 0.2 mg/kg, iv and 1 mg/kg, po by LC/MS/MS analysis; conditions: in vivo, read-out: Vdss

Ki [1]: 0.029 µM
Ki [2]: 0.0374 µM
IC50 [3]: 0.029 µM
IC50 [4]: 0.114 µM
IC50 [5]: 1.2 µM
IC50 (Cytochrome P450 2C9): 1.44 µM
inhibition (Rattus norvegicus): 76%
inhibition [6]: 66%
fraction unbound [7]: < 0.003
fraction unbound [8]: < 0.003
fraction unbound [9]: < 0.003
microsomal CLint at 1 µM [10]: 12 µL/min/mg
microsomal CLint at 1 µM [11]: 27 µL/min/mg
solubility kinetic [12]: > 200 µM
solubility kinetic [13]: > 200 µM
Papp at 2 h, 1 µM [14]: 184 nm/s
logD [15]: 0.5
clearance [16]: 1 L/h/kg
bioavailability [17]: 82%
half-life [18]: 18 min
half-life [19]: 96 min
Vd [20]: 0.3 L/kg
SMILES: O=C(O)COc1ccc(Cl)cc1C#Cc1cccc(Cl)c1

From ChEMBL document CHEMBL1914440, “Discovery of potent, selective, and orally bioavailable alkynylphenoxyacetic acid CRTH2 (DP2) receptor antagonists for the treatment of allergic inflammatory diseases” (J Med Chem, 2011)
